Screening data as filed in PubChem.
A selection: hits, their analogues and other compounds. The true share with any hit is near 5.8%.
IDH1 mut inh: IDH1 R132H (human) inhibition | O75874 | IDH1 R132H reductase, diaphorase/resazurin fluorescence, 60 min | inhibition, % at 10 µM | 70,000 tested, 0.18% active | AID 624101; in the data active means inhibition above about 34%; inconclusive means no clear call, values can overlap the other calls; inactive means below about 11%;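 further: 0% = DMSO and 100% = no enzyme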
Target sequence (O75874 whole entry R132H): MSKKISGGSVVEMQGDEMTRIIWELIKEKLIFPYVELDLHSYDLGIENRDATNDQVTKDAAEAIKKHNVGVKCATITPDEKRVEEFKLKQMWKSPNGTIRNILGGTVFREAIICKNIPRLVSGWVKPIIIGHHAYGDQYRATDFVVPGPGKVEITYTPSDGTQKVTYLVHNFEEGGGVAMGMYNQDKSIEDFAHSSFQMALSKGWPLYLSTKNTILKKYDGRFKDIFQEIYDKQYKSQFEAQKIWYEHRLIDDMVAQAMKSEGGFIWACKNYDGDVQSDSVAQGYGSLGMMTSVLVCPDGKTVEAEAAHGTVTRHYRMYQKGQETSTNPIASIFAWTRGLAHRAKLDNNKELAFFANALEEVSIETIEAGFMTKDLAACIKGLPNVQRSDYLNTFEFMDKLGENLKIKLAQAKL
Pf Dd2 growth: inhibitors of Plasmodium falciparum Dd2 growth; P. falciparum Dd2 growth, SYBR Green, 72 h; active compounds read low; activity change, % at 10 µM; 94,000 tested, 2.3% active; in the data active means activity change below about -80%; inconclusive means no clear call, values can overlap the other calls
T cruzi growth-1: blocks T. cruzi growth in NIH3T3 culture. T. cruzi beta-gal in NIH3T3, GalScreen luminescence, 90 h. inhibition, % at 8.34 µM. 77,000 tested, 5.9% active;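 active means mean inhibition above about 93%, with at least 55% of replicates each passing it, limit read from the data, passing the limit was not always enough; inconclusive means only one of those two conditions holds; inactive means neither condition holds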
KDM4C inh: KDM4C (human) demethylase inhibition; AID 720574; GST-KDM4C 2-372, H3K9me3 peptide, LANCE TR-FRET; 96,000 tested, 0.15% active; inhibition, % at 12.5 µM;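 active means mean replicate inhibition above about 25%, with at least 55% of replicates also reaching it, limit read from the data, passing the limit was not always enough; inconclusive means only one of those two conditions met; inactive means neither condition met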
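Test system – GST-tagged GASC-1 (JMJD2C) catalytic fragment, aa 2-372 · Medium – HEPES buffer, pH 7.5, plus ascorbate · Reagent – H3K9me3 peptide with Fe(II)/2OG · Compound – one test concentration per compound · Timing – 30 min reaction, 60 min detection, RT · Technique – TR-FRET with Eu antibody and ULight streptavidin, EDTA stop · Read-out basis – inhibition from TR-FRET ratio decrease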
T cruzi growth-2: Trypanosoma cruzi proliferation inhibition; 5,600 tested, 72% active; T. cruzi beta-gal in NIH3T3, GalScreen luminescence, 90 h; shares compounds with T cruzi growth-1; inhibition, % at 8.35 µM;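 active means mean replicate inhibition above about 95% and at least 55% of replicates individually reaching it, limit read from the data; inconclusive means only one of the two criteria is met; inactive means neither criterion is met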
T cruzi growth-3: blocks T. cruzi growth in NIH3T3 host cells; 5,600 tested, 21% active; inhibition, % at 2.09 µM; AID 651740; shares compounds with T cruzi growth-1; T. cruzi beta-gal in NIH3T3, GalScreen luminescence, 90 h;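 active means mean inhibition above about 95%, with at least 55% of replicates also reaching it, limit read from the data; inconclusive means meets just one of the two conditions; inactive means meets neither condition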;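 further: plate controls were neutral control median for no effect and positive control median for full effect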
3T3 cytotox: kills mouse NIH/3T3 fibroblasts. cytotoxicity (signal decrease), % at 8.35 µM. shares compounds with T cruzi growth-1. NIH/3T3 viability, CellTiter-Glo ATP luminescence, 90 h. 5,600 tested, 14% active;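 active means mean signal decrease across replicates above about 35% based on untreated-well scatter, with enough replicates individually passing, limit read from the data; inconclusive means no rule stated though some were filed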;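 further: 0% = median of neutral control wells and 100% = median of positive control wells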
3T3 cytotox 2: NIH/3T3 (mouse) viability loss. NIH/3T3 viability, CellTiter-Glo ATP luminescence, 90 h. inhibition, % at 24.9 µM. 5,600 tested, 56% active. shares compounds with T cruzi growth-1;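 active means mean loss of cell viability signal at or above a set limit, and enough replicates individually reaching it; inconclusive means meets only the mean limit or only the replicate share; inactive means meets neither condition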;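 further: 0% = median of neutral control wells and 100% = median of positive control wells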
* = called active by the depositor; ? = inconclusive; . = no result shown.

SMILES	IDH1 mut inh	Pf Dd2 growth	T cruzi growth-1	KDM4C inh	T cruzi growth-2	T cruzi growth-3	3T3 cytotox	3T3 cytotox 2
N#C[C@H]1[C@@H](c2ccc(-c3ccc(F)cc3)cc2)[C@H](CO)N1C(=O)Cc1ccccc1	.	-6.8	?	-0.7	105.6*	61.4	17.4	77.3*
C[C@H](CO)N1C[C@H](C)[C@@H](CN(C)C(=O)Nc2ccc(C(F)(F)F)cc2)Oc2c(NC(=O)c3nc4ccccc4s3)cccc2C1=O	1.4	-34.9	91.5*	0.1	87.6	69.8	31.7	64.0*
O=S(=O)(Nc1ncccn1)c1ccc(NS(=O)(=O)c2cc(Cl)ccc2Cl)cc1	-0.3	.	.	.	.	.	.	.
CC(C)CC#Cc1ccc2c(c1)O[C@@H](CN(C)C(=O)c1ccccc1F)[C@@H](C)CN([C@@H](C)CO)S2(=O)=O	-7.0	-69.7	?	-1.7	95.7*	94.9	17.9	106.3*
C[C@H]1CN([C@@H](C)CO)S(=O)(=O)c2ccc(-c3ccccc3)cc2O[C@H]1CN(C)S(=O)(=O)c1ccccc1F	-0.3	-44.2	119.0*	-1.0	103.4*	102.8*	33.4	45.6*
C[C@H]1CN([C@@H](C)CO)S(=O)(=O)c2ccc(C#Cc3cccc(F)c3)cc2O[C@H]1CN(C)S(=O)(=O)c1ccccc1F	0.0	-9.7	111.3*	0.2	106.1*	72.1	22.1	?
Cc1cccc(C)c1NC(=O)CSc1nnnn1-c1c(C)cccc1C	-0.6	.	.	.	.	.	.	.
O=C(C[C@@H]1CC[C@H]2[C@@H](COC[C@H](O)CN2C(=O)Nc2cccc(Cl)c2)O1)NCc1ccccc1F	.	24.2	119.3*	-0.7	60.6	-20.1	3.9	23.8
C[C@H]1CN([C@@H](C)CO)C(=O)c2cccc(NC(=O)C3CCCCC3)c2O[C@H]1CN(C)Cc1ccc(C(=O)Nc2ccccc2N)cc1	.	-69.2	79.5	-1.4	.	.	.	.
COc1cccc(-c2ccc3c(c2)O[C@H](CN(C)C(=O)C2CCCCC2)[C@H](C)CN([C@H](C)CO)S3(=O)=O)c1	.	-17.8	115.2*	0.0	105.6*	98.3*	44.3*	87.2*
COc1ccc(NC(=O)Nc2ccc3c(c2)C(=O)N([C@@H](C)CO)C[C@H](C)[C@H](CN(C)Cc2ccccc2)OCCCC[C@H](C)O3)cc1	.	-53.0	90.1	-0.4	.	.	.	.
Cc1ccccc1-c1ccc([C@H]2[C@H]3CN(S(=O)(=O)c4cn(C)cn4)CCCCN3[C@H]2CO)cc1	.	24.6	113.7*	-1.9	60.0	-18.9	19.4	?
CCCN(C)C[C@@H]1Oc2cc(C#Cc3ccc(F)cc3)ccc2S(=O)(=O)N([C@@H](C)CO)C[C@@H]1C	-0.2	-63.9	85.4*	2.7	108.5*	?	?	105.7*
COc1ccc(C#Cc2cnc3c(c2)C(=O)N([C@H](C)CO)C[C@H](C)[C@H](CN(C)C(C)=O)O3)cc1	0.1	-4.8	109.7*	-0.2	89.5	-18.2	21.1	34.4*
COc1ccccc1CNC(=O)C[C@H]1CC[C@@H]2[C@H](COC[C@@H](O)CN2Cc2ccccc2)O1	.	-1.8	.	0.2	.	.	.	.
CCCCCCNC(=O)Nc1ccc(S(=O)(=O)Nc2ccc(CCNCC(O)COc3ccc(O)cc3)cc2)cc1 (centres undefined)	1.2	.	.	.	.	.	.	.
Cn1c(SCC(=O)Nc2cccc(Br)c2)nnc1-c1ccc(Cl)cc1	0.3	.	.	.	.	.	.	.
